Compound activity from PubChem BioAssay.
CendR NRP1 mod: alters CendR peptide binding to human NRP-1. FAM-RPARPAR peptide binding to NRP-1, fluorescence polarization. inhibition, % at 25 µM. 360,000 tested, 0.85% active. AID 602438;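 active = inhibition or corrected inhibition above about 18%, plus a signal ratio from 0.5 to 1.5, limit read from the data, passing the limit was not always enough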
Target sequence (O14786 whole entry, looked up): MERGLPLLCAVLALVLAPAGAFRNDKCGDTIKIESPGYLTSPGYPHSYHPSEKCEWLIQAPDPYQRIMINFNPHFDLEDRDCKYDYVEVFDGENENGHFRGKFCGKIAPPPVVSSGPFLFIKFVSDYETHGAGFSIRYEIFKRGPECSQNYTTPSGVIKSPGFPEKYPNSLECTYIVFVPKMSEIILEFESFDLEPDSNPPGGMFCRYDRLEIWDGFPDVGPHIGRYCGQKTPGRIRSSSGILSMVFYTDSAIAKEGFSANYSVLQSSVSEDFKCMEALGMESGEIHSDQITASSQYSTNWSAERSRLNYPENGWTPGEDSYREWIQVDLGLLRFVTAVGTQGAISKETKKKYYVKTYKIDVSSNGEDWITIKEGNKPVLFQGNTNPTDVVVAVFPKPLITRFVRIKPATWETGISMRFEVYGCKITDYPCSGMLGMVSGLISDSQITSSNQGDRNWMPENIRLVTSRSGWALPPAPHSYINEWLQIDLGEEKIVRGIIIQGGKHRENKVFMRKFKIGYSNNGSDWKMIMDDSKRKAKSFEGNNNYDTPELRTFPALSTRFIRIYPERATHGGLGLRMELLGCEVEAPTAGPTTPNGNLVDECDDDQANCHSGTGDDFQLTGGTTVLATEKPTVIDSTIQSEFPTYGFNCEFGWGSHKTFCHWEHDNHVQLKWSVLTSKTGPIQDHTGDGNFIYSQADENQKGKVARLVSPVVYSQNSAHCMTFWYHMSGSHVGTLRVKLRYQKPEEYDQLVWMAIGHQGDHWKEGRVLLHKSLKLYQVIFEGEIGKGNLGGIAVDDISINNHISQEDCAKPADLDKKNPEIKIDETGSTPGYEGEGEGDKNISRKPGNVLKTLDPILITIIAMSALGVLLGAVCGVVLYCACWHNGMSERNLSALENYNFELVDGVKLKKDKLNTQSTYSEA
iPSC survival up: hiPSC single-cell survival enhancement; AID 602274; survival enhancement, % at 20 µM; ATPlite luminescence; 100% = ROCK inhibitor wells, 0% = DMSO; 360,000 tested, 0.044% active; in the data active = survival enhancement above about 18%;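 also: cells exposed to compounds for 16 hours before the ATP read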
SKN-1 block: blocks SKN-1 activity in C. elegans; C. elegans VP596 Pgst-4::GFP/RFP ratio, acrylamide-induced, 24 h; inhibition, % at 21.8 µM; 360,000 tested, 0.49% active; AID 624304;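 active = interference check ratio from 0.5 to 1.5 plus GFP to RFP signal ratio inhibition reaching or exceeding a fixed threshold, cut at about 30% in these data, passing the limit was not always enough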
MT1-MMP act inh: inhibitors of human MT1-MMP activation; AID 651647; P50281; HT1080 RFP-PRO-GFP cells, GFP/RFP ratio fluorescence, overnight; percent of plate control window, DMSO zero; 360,000 tested, 0.061% active; GFP/RFP ratio change, % at 20 µM;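 active = GFP/RFP ratio change of at least 30% with cell ATP level not reduced by more than half and red fluorescence within 50% of control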
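system = RFP-PRO-GFP reporter HT1080 cells | dosing = 20 µM single dose, 1% DMSO | timing = overnight cell settling, then overnight compound exposure, 37 °C, 5% CO2 | read-out basis = GFP/RFP fluorescence ratio | controls = DMSO and RFP-L50D-GFP cell wells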
Active calls of the source: *. This is a sample that favours compounds with a hit; in the whole collection about 1.4% have one here.

For CCOC(=O)C1(Cc2ccccc2)NC(c2ccccc2F)C2C(=O)N(CC)C(=O)C21 (stereo not drawn) the results were CendR NRP1 mod 19*, iPSC survival up -2, SKN-1 block -21 and MT1-MMP act inh 1.
For COc1cc2nc(CN(CCC(C)C)Cc3nc4cc(OC)c(OC)cc4c(=O)[nH]3)[nH]c(=O)c2cc1OC the results were CendR NRP1 mod -1, iPSC survival up -1, SKN-1 block 2 and MT1-MMP act inh 4.
For CCOc1cc(CNC2CCCC2)cc(Cl)c1OCc1ccccc1 the results were CendR NRP1 mod -2, iPSC survival up -2, SKN-1 block 56* and MT1-MMP act inh -8.
Screening Cc1cc(C)cc(NC(=O)CSc2nc(=O)n(CCN3CCOCC3)c3c2CCCC3)c1 returned CendR NRP1 mod -11, iPSC survival up 1, SKN-1 block 0 and MT1-MMP act inh 2.
Screening O=C(O)C1=C2C(=O)Nc3cccc(c32)C2(C1)C(=O)Nc1ccccc12 (stereo not drawn) returned CendR NRP1 mod -35, iPSC survival up 0, SKN-1 block 36* and MT1-MMP act inh 1.
For N#CC1(c2ccccc2)CCCN1C(=O)c1ccc(Br)cc1 (stereo not drawn) the results were CendR NRP1 mod -8, iPSC survival up 0, SKN-1 block -3 and MT1-MMP act inh 1.
Cn1c(-c2ccc(F)c(F)c2)cc2onc(-c3ccccc3)c2c1=O was read as CendR NRP1 mod 18, iPSC survival up 3, SKN-1 block 4 and MT1-MMP act inh 2.
Screening COC(=O)C(C(=O)OC)c1ccccc1[N+](=O)[O-] returned CendR NRP1 mod 31*, iPSC survival up -1, SKN-1 block -4 and MT1-MMP act inh -6.
`OCC1CCCN(C(=S)Nc2ccc(OC(F)F)cc2)C1` (stereo not drawn) gave CendR NRP1 mod 0, iPSC survival up 1, SKN-1 block -2 and MT1-MMP act inh -2.
Screening NNC(=O)COc1cccc(Oc2ccccc2)c1 returned CendR NRP1 mod 0, iPSC survival up -1, SKN-1 block 5 and MT1-MMP act inh 7.
`Cc1noc(C)c1NC(=O)Nc1ccc2c(c1)C(=O)N([C@H](C)CO)C[C@H](C)[C@@H](CN(C)C(=O)NC(C)C)O2` gave CendR NRP1 mod 27*, iPSC survival up 0, SKN-1 block 14 and MT1-MMP act inh 1.
Screening CCCNC(=O)C1(C)CCN(Cc2ccc(Oc3ccccc3)cc2)C1 (stereo not drawn) returned CendR NRP1 mod -5, iPSC survival up -1, SKN-1 block 2 and MT1-MMP act inh 0.
Screening Cc1cc(NC(=O)Cc2ccsc2)ccc1Br returned CendR NRP1 mod 0, iPSC survival up 0, SKN-1 block 63* and MT1-MMP act inh 0.
Screening O=C1CCC2=C(CCCC2=O)N1 returned CendR NRP1 mod -10, iPSC survival up -1, SKN-1 block -11 and MT1-MMP act inh -1.
O=C1CCN(Cc2ccccc2)S(=O)(=O)c2ccccc21 was read as CendR NRP1 mod 24*, iPSC survival up -3, SKN-1 block 12 and MT1-MMP act inh 6.
Screening Cc1c(C(=O)N2CCN(c3ccccc3)CC2)oc2c(Cl)cccc12 returned CendR NRP1 mod -7, iPSC survival up 0, SKN-1 block 5 and MT1-MMP act inh -1.
Screening COc1ccc(/C=N\NC(=O)c2ccc(Cn3cc(Br)c([N+](=O)[O-])n3)o2)c(OC)c1C returned CendR NRP1 mod -11, iPSC survival up -1, SKN-1 block 3 and MT1-MMP act inh -3.
For CC1CN(c2nc3c(c(=O)[nH]c(=O)n3C)n2Cc2ccccc2F)CC(C)O1 (stereo not drawn) the results were CendR NRP1 mod 6, iPSC survival up 0, SKN-1 block 8 and MT1-MMP act inh -1.
For O=C(CN1C(=O)c2ccccc2S1(=O)=O)NCCSCc1c(F)cccc1Cl the results were CendR NRP1 mod 24*, iPSC survival up 0, SKN-1 block 14 and MT1-MMP act inh -3.
For CSCCC(NS(=O)(=O)c1ccc2c(c1)OCCO2)C(=O)N(C)Cc1ccc(C)cc1 (stereo not drawn) the results were CendR NRP1 mod 37*, iPSC survival up 0, SKN-1 block -10 and MT1-MMP act inh -4.
For Clc1ccc(-c2csc(N3CCSCC3)n2)cc1 the results were CendR NRP1 mod 4, iPSC survival up -2, SKN-1 block 50* and MT1-MMP act inh -4.
For COc1cccc(-n2nnc3c(=O)n(CC(=O)OCc4ccccc4)cnc32)c1 the results were CendR NRP1 mod 26*, iPSC survival up -1, SKN-1 block -5 and MT1-MMP act inh 4.
For Fc1ccc(-n2cc(-c3ccccc3)c3c(N4CCOCC4)ncnc32)cc1 the results were CendR NRP1 mod -9, iPSC survival up 1, SKN-1 block -2 and MT1-MMP act inh -16.
For Cc1ccc2ncnc(Nc3cccc([N+](=O)[O-])c3)c2c1 the results were CendR NRP1 mod 10, iPSC survival up -1, SKN-1 block 38* and MT1-MMP act inh -3.
CC1CCCCC1NC(=O)CSc1ncnc2sccc12 (stereo not drawn) was read as CendR NRP1 mod 22*, iPSC survival up 1, SKN-1 block 17 and MT1-MMP act inh 3.
For O=C(NNS(=O)(=O)c1ccc(F)cc1)C1CCN(Cc2cccc(F)c2)CC1 the results were CendR NRP1 mod 18, iPSC survival up 0, SKN-1 block -6 and MT1-MMP act inh -1.
Screening Cc1ccccc1-c1nnc(-c2cccc3ccccc23)o1 returned CendR NRP1 mod 11, iPSC survival up -4, SKN-1 block 18 and MT1-MMP act inh -5.
`Cc1ccnc(SCCn2c(N3CCOCC3)nc3c2c(=O)[nH]c(=O)n3C)n1` gave CendR NRP1 mod 6, iPSC survival up 2, SKN-1 block -13 and MT1-MMP act inh -3.
O=C(CCCNS(=O)(=O)c1cccc2nsnc12)NCCc1ccccc1 was read as CendR NRP1 mod 8, iPSC survival up 6, SKN-1 block 2 and MT1-MMP act inh -1.
For CC(C)(C)OC(=O)[C@H](Cc1ccccc1)NC(=O)c1[nH]cnc1C(=O)Nc1cccc(Cl)c1 the results were CendR NRP1 mod 23*, iPSC survival up -1, SKN-1 block -2 and MT1-MMP act inh 1.
For CCCOc1ccc(C(=O)Nc2ccc(N3CCN(C(=O)c4ccco4)CC3)cc2)cc1 the results were CendR NRP1 mod 6, iPSC survival up 0, SKN-1 block 7 and MT1-MMP act inh 4.
c1csc(-c2csc(-c3cccs3)n2)c1 was read as CendR NRP1 mod 5, iPSC survival up 0, SKN-1 block 93* and MT1-MMP act inh 6.
COc1cccc(/C(O)=C2/C(=O)C(=O)N(CCN(C)C)C2c2ccc(Br)cc2)c1 (stereo not drawn) was read as CendR NRP1 mod 20*, iPSC survival up -1, SKN-1 block -14 and MT1-MMP act inh 6.
`Cc1ccc(NC(=O)CSCC(=O)Nc2ccccc2C(=O)N2CCCCC2)cc1` gave CendR NRP1 mod 6, iPSC survival up 0, SKN-1 block 46* and MT1-MMP act inh 1.
Screening Cn1c(S(=O)(=O)c2ccc([N+](=O)[O-])cc2)nc(Br)c1Br returned CendR NRP1 mod 6, iPSC survival up 0, SKN-1 block 1 and MT1-MMP act inh -3.
